Experimental findings from ChEMBL document CHEMBL1133383, “Synthesis and enzyme inhibitory activities of a series of lipidic diamine and aminoalcohol derivatives on cytosolic and secretory phospholipases A2” (Bioorg Med Chem Lett, 2000) are described below.

Assay [1] addresses T1, Cytosolic phospholipase A2 (Mus musculus) (UniProt P47713).
T1 sequence (whole entry): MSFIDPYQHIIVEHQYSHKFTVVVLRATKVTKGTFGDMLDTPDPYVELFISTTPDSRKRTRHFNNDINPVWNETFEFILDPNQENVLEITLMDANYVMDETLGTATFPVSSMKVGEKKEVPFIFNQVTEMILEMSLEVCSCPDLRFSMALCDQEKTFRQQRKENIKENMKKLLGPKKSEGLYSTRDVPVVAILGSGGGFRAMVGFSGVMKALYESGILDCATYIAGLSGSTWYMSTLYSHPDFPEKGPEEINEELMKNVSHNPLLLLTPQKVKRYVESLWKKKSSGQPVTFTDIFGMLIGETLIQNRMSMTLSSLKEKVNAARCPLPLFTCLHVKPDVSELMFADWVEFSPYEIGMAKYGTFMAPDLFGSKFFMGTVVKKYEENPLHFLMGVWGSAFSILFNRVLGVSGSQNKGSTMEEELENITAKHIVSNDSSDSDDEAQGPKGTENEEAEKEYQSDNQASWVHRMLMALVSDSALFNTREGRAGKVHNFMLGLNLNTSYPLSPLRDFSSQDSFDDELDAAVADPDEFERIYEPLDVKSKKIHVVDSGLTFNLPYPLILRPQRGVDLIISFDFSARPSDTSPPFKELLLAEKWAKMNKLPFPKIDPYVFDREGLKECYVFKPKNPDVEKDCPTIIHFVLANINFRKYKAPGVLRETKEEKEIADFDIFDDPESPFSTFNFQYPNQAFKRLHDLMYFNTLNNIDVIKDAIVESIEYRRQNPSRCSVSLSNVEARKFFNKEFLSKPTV
The experiment in a line: (§1) Effect on cytosolic Phospholipase A2 (PLA2) activity at a concentration of 100 uM. The procedure, abridged:
(§2)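 Group IV cytosolic PLA2 from the RAW 264.7 macrophage line. Percent inhibition was measured at a single test concentration and reported as mean ± SEM (n=6). IC50 was determined only for compounds reaching 50% inhibition at that concentration.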

Assay [2] addresses T2, Cytosolic phospholipase A2 (Mus musculus, UniProt P47713).
T2 sequence (P47713 whole entry): T1 sequence (whole entry)
The description is as §1. The essentials:
as §2

The target of assay [3] is T3, Phospholipase A2, membrane associated (Homo sapiens) (UniProt P14555).
T3 sequence (whole entry): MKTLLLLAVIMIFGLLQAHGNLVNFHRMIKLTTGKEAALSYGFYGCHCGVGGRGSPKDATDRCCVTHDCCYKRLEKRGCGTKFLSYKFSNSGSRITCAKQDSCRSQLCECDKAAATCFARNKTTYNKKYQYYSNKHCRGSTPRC
Briefly: (§3) Inhibition of secretory PLA2 activity in human recombinant synovial enzyme using [3H]oleate labelled membranes at a concentration of 10 uM. The essentials: (§4)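 Secretory PLA2 activity was measured using autoclaved [3H]oleate-labelled membranes as substrate. The enzyme was either group II human recombinant synovial PLA2 or group I porcine pancreatic PLA2. Percent inhibition at a single concentration is reported as mean ± SEM (n=6), with significance marked at P<0.05 and P<0.01.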

In assay [4] the target is Phospholipase A2 (Homo sapiens) (UniProt P04054). Conditions: Apis mellifera; 10 uM.
Assay [5] has the same target. Conditions: Naja naja; 10 uM.
Assay [6] deals with T4, Phospholipase A2, membrane associated (Homo sapiens, UniProt P14555).
T4 sequence (P14555 whole entry): T3 sequence (whole entry)
Described as §3. The essentials:
as §4

The term IC50 denotes the concentration needed to halve the response being measured.

Phospholipase A2 (Homo sapiens), sequence (P04054 23-148 limits assumed): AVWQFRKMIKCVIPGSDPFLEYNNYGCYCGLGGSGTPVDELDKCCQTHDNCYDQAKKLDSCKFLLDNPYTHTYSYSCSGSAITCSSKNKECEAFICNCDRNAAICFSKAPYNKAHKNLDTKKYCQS

The molecule `CCCCCCCCCCCCCCC(COCc1ccccc1)NC(=O)CCCC(=O)O` (centres undefined) came in with an I in assay [1] of 84.8%. The molecule also came in with an IC50 in assay [2] of 10.5 µM.
`CCCCCCCCCCCCCCC(=O)NC(CCCCCCCCCCCCCC)COC(=O)CCCCCCCCCCCCCC` (centres undefined) registered an I in assay [1] of 5.1%.
Take `CCCCCCCCCCCCCCC(COCc1ccccc1)NC(=O)/C=C/C(=O)O` (centres undefined): the I in assay [1] is 60.7%. It took 69.5 µM to reach half-maximal inhibition in assay [2] (IC50).
In assay [1], `CCCCCCCCCCCCCCC(CNCC(=O)OCC)NC(=O)OC(C)(C)C` (centres undefined) displayed an I of 0%.
The same measure, in the same setting: under `CCCCCCCCCCCCCCC(CO)NC(=O)CCCC(=O)O` (centres undefined) stands 0%.
For the molecule `CCCCCCCCCCCCCCCC(=O)C(F)(F)F`, the I in assay [1] stood at 67.7%. This molecule also gave an IC50 in assay [2] of 11.7 µM.
As for `CCCCCCCCCCCCCCC(CO)NCC` (centres undefined), the I in assay [3] came out at 80%; in assay [1], 25.2%; in assay [4], 63.5%; in assay [5], 62.6%. In addition, in assay [6], the IC50 is 3.7 µM.
The molecule `CCCCCCCCCCCCCCC(COCc1ccccc1)NCC` (centres undefined) gave an I in assay [1] of 0%.
Regarding `CCCCCCCCCCCCCCC(N)CN(CC)CC` (centres undefined), the I in assay [3] stood at 82.7%; in assay [1], 90.6%; in assay [4], 57.6%; in assay [5], 51.5%. Further, the IC50 stood at 11.9 µM in assay [2] and 5.6 µM in assay [6].
`CCCCCCCCCCCCCCC(N)CNC(=O)CCCC(=O)O` (centres undefined) displayed an I in assay [1] of 0%.
On the same count and under the same terms, as for `CCCCCCCCCCCCCCC(N)CN(CC(=O)OCC)CC(=O)OCC` (centres undefined), the figure is 43.9%; as for `CCCCCCCCCCCCCCC(CO)NCC(=O)O` (centres undefined), 25%.
On the same count and under the same terms, as for `CCCCCCCCCCCCCCC(COC(=O)CCCCCC)NC(=O)CCCCCC` (centres undefined), the figure is 2.3%; as for `CCCCCCCCCCCCCCC(COCc1ccccc1)N(CC)CC` (centres undefined), 1.9%; as for `CCCCCCCCCCCCCCC(=O)NC(CCCCCCCCCCCCCC)COC(=O)CCCCCC` (centres undefined), 0.5%.
As for `CCCCCCCCCCCCCCC(COCc1ccccc1)NC(=O)CCC(=O)O` (centres undefined), the I in assay [1] turned out to be 72%. This molecule also showed an IC50 in assay [2] of 62.8 µM.
